Assay outcomes (PubChem BioAssay)
MrgX1 antag: blocks BAM8-22 activation of human MrgX1 receptor; Q96LB2; MRGX1-HEK293 calcium flux, Fluo-4, BAM8-22 antagonism; active compounds read low; B-score at 10 µM; 310,000 tested, 1.3% active;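 active = calcium-response B-score plate-corrected more than 3 library SD below zero, starting fluorescence within 5 deviations, no agonist response on first addition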;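 also: peak minus trough fluorescence over baseline after final BAM8-22 challenge near maximal dose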
Target sequence (Q96LB2 whole entry, looked up): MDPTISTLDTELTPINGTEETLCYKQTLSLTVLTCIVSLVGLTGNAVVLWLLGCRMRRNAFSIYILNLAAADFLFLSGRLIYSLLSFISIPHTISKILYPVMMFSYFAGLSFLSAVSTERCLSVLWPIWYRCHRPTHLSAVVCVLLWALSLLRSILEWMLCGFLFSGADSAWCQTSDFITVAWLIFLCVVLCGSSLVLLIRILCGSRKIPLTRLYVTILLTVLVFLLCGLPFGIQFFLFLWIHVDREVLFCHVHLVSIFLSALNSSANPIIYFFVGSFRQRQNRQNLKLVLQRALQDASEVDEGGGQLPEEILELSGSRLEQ
MrgX1 ag: activates human MrgX1 receptor signaling. MrgX1-HEK293 cells, Fluo-4 calcium fluorescence, agonist mode; active compounds read high. B-score at 10 µM. 310,000 tested, 0.44% active. AID 588627;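 active = calcium response B-score plate-corrected fluorescence ratio at least 3 library SD, with starting fluorescence B-score inside 5 SD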
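System – MrgX1-expressing HEK293 cells · Incubation – cells plated overnight, dye loaded 0.5 h 37 °C, 0.5 h room temperature · Technique – kinetic Fluo-4 NW fluorescence of intracellular calcium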
RGS4 act: RGS4 potentiation or activation. HEK293 M3R/inducible RGS4, carbachol calcium flux Fluo4; active compounds read low. 310,000 tested, 0.92% active. AID 463111. B-score at 10 µM;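 active = B-score of the integrated calcium signal more than 4 SD below the library mean, with starting fluorescence not abnormally high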;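 also: negative B-score means reduced calcium response which marks RGS4 activation or potentiation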
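Assay system: HEK293 FlpIn-TREx cells, stable M3R, doxycycline-inducible RGS4 / Probe or stimulus: carbachol, ECmax concentration / Times: overnight RGS4 induction, 30 min dye load 37 °C, 20 min compound RT / Signal: kinetic calcium fluorescence imaging with Fluo4-AM dye, 2 µM / Measure: Agonist-evoked peak-minus-minimum fluorescence over baseline, integrated ratio, B score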
MrgX1 PAM: allosterically activates human MrgX1 receptor signaling; Q96LB2; MrgX1-HEK293, Fluo-4 calcium flux, FDSS; active compounds read high; B-score at 10 µM; 310,000 tested, 0.63% active; AID 588675;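 active = plate-corrected calcium response at least 3 library SD above typical, normal starting fluorescence, not activating the receptor alone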;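 also: compound read alongside a low EC10 to EC30 dose of BAM8-22 agonist; peak minus trough fluorescence over baseline measured at the second addition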
RGS4 inh: inhibitors of human RGS4. P49798. HEK293 M3R/RGS4 inducible, Fluo-4 calcium flux; active compounds read high; triggered by carbachol at its EC20. B-score at 10 µM. 310,000 tested, 0.45% active. AID 463165;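 active = B-score, a plate-corrected calcium signal, over three deviations above library mean, with baseline fluorescence within five deviations of library mean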;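 also: RGS4 expression induced by doxycycline in cells with stable M3 receptor; B-score is computed from the integrated fluorescence ratio over baseline after carbachol; higher B-score means a larger calcium signal and so more RGS4 inhibition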
Target sequence (P49798 whole entry, looked up): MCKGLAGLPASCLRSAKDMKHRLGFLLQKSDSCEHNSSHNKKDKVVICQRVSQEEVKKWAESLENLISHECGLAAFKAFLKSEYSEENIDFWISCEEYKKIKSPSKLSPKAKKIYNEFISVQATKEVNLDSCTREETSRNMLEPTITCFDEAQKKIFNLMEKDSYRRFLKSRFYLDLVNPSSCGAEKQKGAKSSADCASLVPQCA
RGS4 inh valid: RGS4 inhibitor validation; shares compounds with RGS4 inh; HEK293 M3R/RGS4, carbachol calcium Fluo-4 fluorescence; carbachol added at its EC20; 0 = buffer wells, 100 = carbachol control; calcium response, % at 10 µM; 1,700 tested, 65% active; AID 492999;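 active = duplicate-averaged calcium response above the buffer-only control mean plus 5 SD of those controls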;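 also: integrated fluorescence ratio F max minus min over baseline F0; higher response in RGS4-induced cells means RGS4 inhibition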
RGS4 uninduced: non-induced cell nonspecific activity of RGS4 inhibitors | shares compounds with RGS4 inh | 1,900 tested, 20% active | HEK293 M3R non-induced, carbachol calcium Fluo-4; submaximal (EC20) carbachol stimulus; buffer wells 0%, carbachol control wells 100% | activity (percent), % at 10 µM; call rule not given here;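 also: RGS4 induction absent so cells express M3R without RGS4; higher means more calcium signal and flags a non-specific hit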
M3R basal Ca ctr: second counter-screen for RGS4 inhibitors: non-induced cells without carbachol | shares compounds with RGS4 inh | HEK293 M3R/RGS4 non-induced, Fluo-4 calcium, no carbachol; normalised: buffer wells 0%, carbachol wells 100% | calcium response (agonist-mode artifact), % at 10 µM | 1,900 tested, 22% active;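 active = duplicate-averaged calcium rise in uninduced cells above buffer wells' mean plus 5 SD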
Active calls of the source: *; i = inactive; x = no result given. Shown are actives, neighbours in structure and some others; about 3.5% of the full set was active somewhere.

SMILES	MrgX1 antag	MrgX1 ag	RGS4 act	MrgX1 PAM	RGS4 inh	RGS4 inh valid	RGS4 uninduced	M3R basal Ca ctr
O=C(NCc1ccccc1F)c1ccc2c(c1)OCCO2	i	i	i	i	i	x	x	x
COc1ccc(S(=O)(=O)N2CCCOC2CNC(=O)C(=O)NC2CCCC2)cc1 (stereo not given)	i	i	i	i	i	i	i	i
Cc1[nH]nc2c1C1(C(=O)N(Cc3ccc(Cl)cc3)c3ccccc31)C(C#N)=C(N)O2 (stereo not given)	i	i	i	i	i	x	x	x
Cc1ccccc1OCC(=O)Nc1ccc2c(c1)Cc1ccccc1-2	i	i	i	i	i	x	x	x
COc1cccc(-c2csc(NC3OC(=O)c4c3ccc(OC)c4OC)n2)c1 (stereo not given)	i	i	i	i	i	x	i	i
Cc1ccc(S(=O)(=O)Nc2nc3ccccc3nc2NCC2CCCO2)cc1C (stereo not given)	i	i	i	i	i	x	x	x
Clc1ccc(-c2ccc(C=Nc3ccc(N4CCOCC4)cc3)o2)c(Cl)c1	i	i	i	i	5.41*	i	i	16.5%*
O=C(Cn1nnc2ccccc2c1=O)NCC1CCC(C(=O)O)CC1 (stereo not given)	i	i	i	i	i	x	x	x
Fc1ccccc1CN1CCCC(NC2CCC2)C1 (stereo not given)	i	i	i	i	6.91*	8.0%*	i	i
CC(C)(C)n1cn[nH]c1=S	i	i	i	i	i	x	x	x
CN(C)c1ccc(C=C2C(=O)OC(C)(C(C)(C)C)OC2=O)cc1 (stereo not given)	i	i	i	i	i	x	x	x
Cc1ccc(CNC(=O)Cc2ccc(-n3cccc3)cc2)cc1	i	i	i	i	i	x	x	x
COc1cccc(N/C=C/C(=O)c2ccc(OC)c(OC)c2)c1	i	i	i	i	i	x	x	x
O=Nc1c(O)n(Cc2cccc(Cl)c2)c2ccccc12	i	i	i	i	6.41*	16.0%*	37.0%*	i
Cc1onc(-c2ccccc2)c1C(=O)Nc1ccccc1NC(=O)c1c(-c2ccccc2)noc1C	i	i	i	i	i	x	x	x
COc1cccc(OC)c1C(=O)NNS(=O)(=O)c1ccc2ccccc2c1	i	i	i	i	i	x	x	x
N#Cc1c(N)nc(SCc2ccccn2)c(C#N)c1-c1cccs1	i	i	i	i	4.68*	9.0%*	41.5%*	i
CCc1ccc(-c2cc(C(=O)N/N=C/c3c[nH]c4ccccc34)[nH]n2)cc1	i	i	i	i	4.87*	i	i	i
CCN(CC)C(=O)Cn1cc(C(=O)C(=O)NCc2ccccn2)c2ccccc21	i	i	i	i	i	x	x	x
Oc1ccc(Nc2nc(-c3ccc(O)cc3)cs2)cc1	i	i	i	i	i	i	i	i
CCOC(=O)c1c(-c2ccc(C)cc2)csc1NC(=O)C1CC=CCC1C(=O)O (stereo not given)	i	i	i	i	i	x	x	x
CC(=O)N(CCCNC(=O)c1ccccc1)C(=O)c1ccccc1	i	i	i	i	i	x	x	x
O=C(/C=C/c1ccc(F)cc1)Nc1ccc(S(=O)(=O)Nc2ncccn2)cc1	i	i	i	i	i	i	i	29.0%*
O=C(CP(=O)(c1ccccc1)c1ccccc1)Nc1nc2ccc(Cl)cc2s1	i	i	i	i	i	x	x	x
O=C(CCC1CCCC1)NCCS(=O)(=O)N1CCN(c2ccccc2)CC1	i	i	i	i	i	x	x	x
SMILES	MrgX1 antag	MrgX1 ag	RGS4 act	MrgX1 PAM	RGS4 inh	RGS4 inh valid	RGS4 uninduced	M3R basal Ca ctr
CCCCC1=CC2=C(c3ccco3)C(=O)C(C)(OC(=O)c3ccc(OC)cc3)C(=O)C2=CN1CCCOC(C)C (stereo not given)	i	i	i	i	i	i	i	i
O=C(O)c1ccc(CNC(=O)C23CC4CC(CC(C4)C2)C3)cc1	i	i	i	i	i	x	x	x
COCc1nnc(NC(=O)CCc2ccccc2)s1	i	i	i	i	i	x	i	i
O=C1Nc2ccccc2/C1=N\N=C\C1=C(N2CCOCC2)C(=C\c2ccccc2)/CC1	i	i	i	i	i	x	i	i
O=C1c2cc(O)cc(O)c2C(=O)c2c1cc(O)c([C@@H](CO)CCO)c2O	i	i	i	i	6.3*	17.5%*	i	67.0%*
C=CCN1C=C2C(=O)C(C)(OC(=O)c3ccc(OC)cc3)C(=O)C(c3ccco3)=C2C=C1CCCC (stereo not given)	i	i	i	i	i	i	i	i
CC1=C(C(=O)c2ccccc2)C(c2cn(-c3ccccc3)nc2-c2ccc(Cl)cc2)NC(=S)N1 (stereo not given)	i	i	i	i	4.92*	10.5%*	i	9.0%*
Cc1cccc(C(=O)NCCNc2nc3cc(C)c(C)cc3cc2C)c1	i	i	i	i	i	i	i	i
COc1ccccc1C(=O)N1CCNC(=O)C1CC(=O)Nc1cccc(C)c1 (stereo not given)	i	i	i	i	5.09*	i	i	i
O=Nc1c(O)n(Cc2ccc(Cl)cc2Cl)c2ccccc12	i	i	i	i	6.6*	5.5%*	i	i
Cc1ccc(/C=C/c2nc3ccccc3[nH]2)o1	i	i	i	i	13.6*	i	i	i
CN1CCN(CCNC(=O)Nc2ccc(Cl)cc2)CC1	i	i	i	i	i	x	x	x
